Measurements as given in PMC5524211 (Nuclear medicine and biology, 2017).
pIC50: −log10 of the molar value.

Columns and labels:
ATR [1] = settings: cited from earlier work
ATR [2] = target: ATR (Homo sapiens, UniProt Q13535); experiment: Competitive displacement assay of [18F]-ATRi by Ve-821 in U251 MG cells; format: cell-based
How it was run: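 U251 MG cells were grown in MEM with 10% heat-inactivated FBS and penicillin/streptomycin, then seeded at 10^5 cells 24 h before the assay. The 18F-labelled test tracer (final 0.667 nM) was co-incubated with unlabelled competitor (0–1333 nM) for 1 h at 37 °C. Cells were PBS-washed twice, lysed with 1 N NaOH, and bound 18F was γ-counted. Percent bound was run in triplicate and fitted against competitor concentration.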

[3] = 4 h post injection, healthy athymic nude mice, i.v.
U251 MG cells = experiment: In vitro cell uptake; format: cell-based, human
How it was run: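 U251 MG cells were plated at 0.5 million/well the day before, PBS-washed twice, then incubated with 18F-labelled test tracer (6 μCi/well) in MEM at 37 °C for 0–240 min. For blocking, a 100-fold excess of unlabelled ATR inhibitor was co-incubated. At each time point, cells were PBS-washed twice and lysed in 1 M NaOH (10 min, 37 °C), and lysate activity was γ-counted.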

[4] = 1-octanol / 25 mM phosphate buffered saline pH 7.4
[5] = Chemical Hydrophobicity Index; format: physicochemical; settings: from HPLC retention time
How it was run: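 Reverse-phase HPLC retention times were measured for a set of standards with known CHI to build a standard curve. The CHI of the non-radioactive (19F) test compound was calculated from its retention time on that curve.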

Plasma protein binding = format: in vitro ADME; settings: serum
How it was run: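 Equilibrium dialysis: 500 μM non-radioactive test compound in serum against PBS, 4 h at 37 °C on an orbital shaker at 100 rpm. Samples from both chambers were protein-precipitated (90/10 acetonitrile/water, 0.1% formic acid) and analysed by HPLC with peak integration. % bound = [1 − (buffer conc./plasma conc.)]×100, reported as mean ± SD.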

[6] = blocked with 100-fold excess Ve-821 pre-injected 30 min before, 120 min p.i.

Chain of ATR (Homo sapiens, UniProt Q13535) (Q13535 whole entry): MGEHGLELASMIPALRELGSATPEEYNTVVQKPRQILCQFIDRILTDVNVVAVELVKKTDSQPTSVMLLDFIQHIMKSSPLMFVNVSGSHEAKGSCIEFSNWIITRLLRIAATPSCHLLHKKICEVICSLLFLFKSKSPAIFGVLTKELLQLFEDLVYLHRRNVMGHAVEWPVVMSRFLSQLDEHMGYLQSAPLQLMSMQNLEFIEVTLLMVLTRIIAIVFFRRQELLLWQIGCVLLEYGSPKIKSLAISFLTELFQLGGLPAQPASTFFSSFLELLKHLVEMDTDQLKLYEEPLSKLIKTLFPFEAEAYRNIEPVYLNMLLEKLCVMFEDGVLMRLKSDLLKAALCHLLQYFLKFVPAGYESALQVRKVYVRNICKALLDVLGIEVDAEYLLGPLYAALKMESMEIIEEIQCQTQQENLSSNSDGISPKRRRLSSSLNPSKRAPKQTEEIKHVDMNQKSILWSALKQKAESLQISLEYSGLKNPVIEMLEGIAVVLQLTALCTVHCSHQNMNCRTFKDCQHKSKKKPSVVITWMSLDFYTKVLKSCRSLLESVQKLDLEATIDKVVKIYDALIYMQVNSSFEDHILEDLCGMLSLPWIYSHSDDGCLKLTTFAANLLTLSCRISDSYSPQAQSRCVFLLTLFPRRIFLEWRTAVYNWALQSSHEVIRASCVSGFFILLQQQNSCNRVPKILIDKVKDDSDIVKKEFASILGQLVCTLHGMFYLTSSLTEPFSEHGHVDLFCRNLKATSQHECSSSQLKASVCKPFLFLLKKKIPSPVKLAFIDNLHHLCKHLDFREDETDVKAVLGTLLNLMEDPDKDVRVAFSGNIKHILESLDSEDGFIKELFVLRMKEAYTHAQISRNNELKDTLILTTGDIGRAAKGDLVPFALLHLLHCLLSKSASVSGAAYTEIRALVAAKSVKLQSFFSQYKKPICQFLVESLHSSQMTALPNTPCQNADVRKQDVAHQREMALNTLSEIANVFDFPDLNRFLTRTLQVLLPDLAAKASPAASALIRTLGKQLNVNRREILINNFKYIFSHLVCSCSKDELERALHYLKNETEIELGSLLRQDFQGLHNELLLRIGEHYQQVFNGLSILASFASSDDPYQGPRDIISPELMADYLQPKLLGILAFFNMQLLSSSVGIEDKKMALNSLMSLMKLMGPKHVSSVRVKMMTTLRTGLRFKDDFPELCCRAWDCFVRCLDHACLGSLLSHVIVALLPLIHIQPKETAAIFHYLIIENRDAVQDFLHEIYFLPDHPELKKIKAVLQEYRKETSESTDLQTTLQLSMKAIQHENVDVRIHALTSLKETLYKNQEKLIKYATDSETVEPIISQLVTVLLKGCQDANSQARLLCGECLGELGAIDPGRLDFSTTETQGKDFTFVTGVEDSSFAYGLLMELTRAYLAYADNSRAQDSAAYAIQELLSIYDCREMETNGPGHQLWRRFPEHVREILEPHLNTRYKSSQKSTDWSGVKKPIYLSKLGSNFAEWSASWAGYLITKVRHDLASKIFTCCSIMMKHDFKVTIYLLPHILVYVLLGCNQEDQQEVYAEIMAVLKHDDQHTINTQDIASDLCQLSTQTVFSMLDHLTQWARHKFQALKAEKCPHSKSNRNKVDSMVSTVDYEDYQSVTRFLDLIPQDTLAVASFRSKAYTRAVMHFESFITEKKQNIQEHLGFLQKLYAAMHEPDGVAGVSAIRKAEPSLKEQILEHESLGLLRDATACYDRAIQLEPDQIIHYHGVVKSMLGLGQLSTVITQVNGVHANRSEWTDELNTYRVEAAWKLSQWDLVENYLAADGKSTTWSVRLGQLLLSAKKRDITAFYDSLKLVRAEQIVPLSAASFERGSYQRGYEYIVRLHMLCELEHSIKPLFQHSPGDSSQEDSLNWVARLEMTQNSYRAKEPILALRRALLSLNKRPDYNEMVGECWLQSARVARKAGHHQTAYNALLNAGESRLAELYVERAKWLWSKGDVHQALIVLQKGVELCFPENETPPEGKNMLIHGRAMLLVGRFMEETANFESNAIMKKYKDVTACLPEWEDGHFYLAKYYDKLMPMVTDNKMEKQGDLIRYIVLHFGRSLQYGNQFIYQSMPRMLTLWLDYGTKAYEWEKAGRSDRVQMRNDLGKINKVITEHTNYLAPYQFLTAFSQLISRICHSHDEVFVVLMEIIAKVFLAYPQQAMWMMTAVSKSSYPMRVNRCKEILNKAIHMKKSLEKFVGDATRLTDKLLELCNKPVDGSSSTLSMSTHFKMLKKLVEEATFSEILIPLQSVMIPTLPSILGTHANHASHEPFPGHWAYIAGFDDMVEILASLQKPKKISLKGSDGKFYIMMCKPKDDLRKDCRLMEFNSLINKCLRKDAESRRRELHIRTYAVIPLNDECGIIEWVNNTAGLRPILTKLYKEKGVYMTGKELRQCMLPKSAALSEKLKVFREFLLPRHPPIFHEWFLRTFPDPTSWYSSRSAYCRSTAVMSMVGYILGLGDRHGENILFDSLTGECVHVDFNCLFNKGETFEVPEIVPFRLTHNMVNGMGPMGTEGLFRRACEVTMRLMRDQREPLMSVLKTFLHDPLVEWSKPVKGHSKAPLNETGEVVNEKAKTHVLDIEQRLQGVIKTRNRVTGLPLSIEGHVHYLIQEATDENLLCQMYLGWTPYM
Chain of ATR (Homo sapiens, UniProt Q13535) (Q8WXE1 whole entry partner): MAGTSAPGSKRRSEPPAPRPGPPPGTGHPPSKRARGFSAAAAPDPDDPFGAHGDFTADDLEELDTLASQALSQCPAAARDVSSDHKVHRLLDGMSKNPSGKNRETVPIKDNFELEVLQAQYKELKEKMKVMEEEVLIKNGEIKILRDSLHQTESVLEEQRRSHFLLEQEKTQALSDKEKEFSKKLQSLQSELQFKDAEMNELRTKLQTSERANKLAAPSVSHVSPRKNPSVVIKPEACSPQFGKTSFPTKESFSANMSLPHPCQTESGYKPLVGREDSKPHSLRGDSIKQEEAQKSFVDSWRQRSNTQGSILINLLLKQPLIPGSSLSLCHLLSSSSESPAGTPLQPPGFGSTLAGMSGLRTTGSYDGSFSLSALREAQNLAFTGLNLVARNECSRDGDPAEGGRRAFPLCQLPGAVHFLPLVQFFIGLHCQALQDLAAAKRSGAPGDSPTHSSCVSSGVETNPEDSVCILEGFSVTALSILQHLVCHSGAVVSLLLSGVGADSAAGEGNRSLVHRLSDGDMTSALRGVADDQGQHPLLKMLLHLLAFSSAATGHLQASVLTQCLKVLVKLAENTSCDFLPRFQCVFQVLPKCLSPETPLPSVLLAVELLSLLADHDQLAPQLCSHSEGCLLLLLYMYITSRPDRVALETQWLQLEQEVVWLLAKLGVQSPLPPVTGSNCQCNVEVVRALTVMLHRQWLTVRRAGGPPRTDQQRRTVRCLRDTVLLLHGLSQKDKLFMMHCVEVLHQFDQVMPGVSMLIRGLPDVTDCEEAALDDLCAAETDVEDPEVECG

Which results are given for `CS(=O)(=O)c1ccc(-c2cnc(N)c(C(=O)Nc3ccccc3)n2)cc1` [Ve-821]?
pIC50 (ATR [1]): 7.59; pIC50 (ATR [2]): 7.42

What does the source list for `CS(=O)(=O)c1ccc(-c2cnc(N)c(C(=O)Nc3ccc([18F])cc3)n2)cc1` [[^18F]-9, 3-amino-N-(4-[^18F]phenyl)-6-(4-(methylsulfonyl)phenyl)pyrazine-2-carboxamide]?
clearance from bloodstream (fast phase) (2-phase decay curve, healthy mice, i.v.): < 10 min; weighted blood half-life (single bolus intravenous injection via tail vein, nude mice, two-phase decay fit): 6.2 min; ex vivo blood stability (tracer stable) [3]: greater than 97%; cell uptake, blocked (U251 MG cells; U251 MG cells blocked with Ve-821 (100-fold excess), co-incubated 240 min): 0.16±0.1%; cell uptake (U251 MG cells; U251 MG cells, 240 min incubation with [18F]-ATRi only): 3.5 ± 0.1%; tumor-to-brain ratio (U251 MG xenograft; U251 MG xenograft mice): > 15; kidney uptake (U251 MG xenograft; biodistribution, 120 min p.i.): 3.51 ± 0.23 %ID/g; liver uptake (U251 MG xenograft; biodistribution, 120 min p.i.): 3.68± 1.39 %ID/g; blood uptake, blocked (U251 MG xenograft; [6]): 0.84 ± 0.3 %ID/g; tumor uptake, blocked (U251 MG xenograft; [6]): 0.46 ± 0.12 %ID/g; blood uptake (U251 MG xenograft; unblocked, 120 min p.i., i.v.): 1.85 ± 0.47 %ID/g; LogPO/W [4]: 1.6

With `CS(=O)(=O)c1ccc(-c2cnc(N)c(C(=O)Nc3ccc(F)cc3)n2)cc1` [compound 5, 3-amino-N-(4-fluorophenyl)-6-(4-(methylsulfonyl)-phenyl)pyrazine-2-carboxamide] as the compound, how does the CHI value [5] read?
Its CHI value is 76.8.

And the fraction unbound at 4 h, 500 μM (Plasma protein binding)?
Its fraction unbound at 4 h, 500 μM is about 0.1.
